Tests used:
[1] = biological target: Bromodomain-containing protein 4 (Homo sapiens, UniProt O60885); test: Inhibition of BRD4(1) (unknown origin) incubated for 4 hrs by (+)-JQ1 fluorescent ligand based fluorescence anisotrophy
HT-29 = test: Growth inhibition of human HT-29 cells after 72 hrs by SRB assay; format: functional, cell-based; conditions: HT-29, 72 h
How it was run: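 HT-29 cells are grown in McCoy's 5A with 10% FBS at 37 °C, 5% CO2. DMSO stocks (0.01 mol/L) are diluted in normal saline just before use. Cells are treated in triplicate with gradient concentrations for 72 h at 37 °C.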

[2] = Stability in human liver microsomes assessed as clearance at 1 uM pre-incubated for 5 mins followed by NADPH addition and measured after 5 to 30 mins post NADPH addition by LC/MS/MS method; format: ADME; conditions: read-out: CLH
How it was run: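 Human liver microsomes (0.5 mg/mL) preincubated with 1 µM compound for 5 min at 37 °C in 0.1 M phosphate pH 7.4 with 1 mmol EDTA and 5 mmol MgCl2. Started with 1 mmol NADPH; sampled at 0, 5, 10 and 30 min. Quenched with equal volume of cold acetonitrile, vortexed, and centrifuged at 10,000 × g.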

CYP3A4 [3] = biological target: T1, CYP3A4 (Homo sapiens, UniProt P08684); test: Inhibition of CYP3A4 in human liver microsomes at 10 uM using midazolam substrate preincubated for 5 mins before NADPH addition and measured after 20 mins post NADPH addition; format: ADME; conditions: probe midazolam
How it was run: (§1)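 Human liver microsomes 0.2 mg/mL, 1 mmol NADPH, 100 mmol phosphate pH 7.4, probe cocktail (10 μM midazolam, 100 μM testosterone, 10 μM dextromethorphan, 20 μM diclofenac, 100 μM phenacetin, 100 μM mephenytoin), test compound 10 μM or PBS; organic solvent <1%. 5 min preincubation at 37 °C, NADPH-generating system start, 20 min reaction; inhibition from metabolite formation relative to PBS.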

CYP3A4 [4] = biological target: T1, CYP3A4; test: Inhibition of CYP3A4 in human liver microsomes at 10 uM preincubated for 5 mins before NADPH addition and measured after 20 mins post NADPH addition; format: ADME
CYP2D6 = CYP2D6 (Homo sapiens, UniProt P10635); test: Inhibition of CYP2D6 in human liver microsomes at 10 uM using dextromethorphan substrate preincubated for 5 mins before NADPH addition and measured after 20 mins post NADPH addition; format: ADME; conditions: liver microsomes, probe dextromethorphan; how it was run: as §1
Cytochrome P450 2C9 [5] = biological target: T2, Cytochrome P450 2C9 (Homo sapiens, UniProt P11712); test: Inhibition of CYP2C9 in human liver microsomes at 10 uM using diclofenac substrate preincubated for 5 mins before NADPH addition and measured after 20 mins post NADPH addition; format: ADME; conditions: microsomes, 20 min, 10 µM; how it was run: as §1
CYP1A2 = biological target: T3, CYP1A2 (Homo sapiens, UniProt P05177); test: Inhibition of CYP1A2 in human liver microsomes at 10 uM using phenacetin substrate preincubated for 5 mins before NADPH addition and measured after 20 mins post NADPH addition; format: ADME; conditions: probe phenacetin; how it was run: as §1
T3 sequence (P05177 whole entry): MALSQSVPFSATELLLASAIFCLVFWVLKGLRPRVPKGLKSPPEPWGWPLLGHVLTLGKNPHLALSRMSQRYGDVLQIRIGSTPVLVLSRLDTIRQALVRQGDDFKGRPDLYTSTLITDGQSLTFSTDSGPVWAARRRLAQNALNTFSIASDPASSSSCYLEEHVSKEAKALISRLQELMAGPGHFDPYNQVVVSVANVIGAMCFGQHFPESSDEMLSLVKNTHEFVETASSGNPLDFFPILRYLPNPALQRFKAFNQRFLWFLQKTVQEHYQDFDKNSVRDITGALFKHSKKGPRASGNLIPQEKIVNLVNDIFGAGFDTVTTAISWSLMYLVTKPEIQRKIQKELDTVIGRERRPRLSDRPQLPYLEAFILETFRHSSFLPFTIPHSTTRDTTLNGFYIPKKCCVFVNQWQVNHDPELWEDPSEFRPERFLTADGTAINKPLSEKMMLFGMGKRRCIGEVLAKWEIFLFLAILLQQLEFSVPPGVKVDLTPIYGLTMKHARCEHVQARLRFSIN

CYP2C19 = CYP2C19 (Homo sapiens, UniProt P33261); test: Inhibition of CYP2C19 in human liver microsomes at 10 uM using mephenytoin substrate preincubated for 5 mins before NADPH addition and measured after 20 mins post NADPH addition; format: ADME; conditions: probe mephenytoin; how it was run: as §1
Cytochrome P450 3A4 = Cytochrome P450 3A4 (Homo sapiens, UniProt P08684); test: Time dependent inhibition of CYP3A4 in human liver microsomes at 10 uM using midazolam substrate preincubated for 5 mins before NADPH addition and measured after 20 mins post NADPH addition; format: ADME
Cytochrome P450 2D6 = Cytochrome P450 2D6 (Homo sapiens, UniProt P10635); test: Time dependent inhibition of CYP2D6 in human liver microsomes at 10 uM using dextromethorphan substrate preincubated for 5 mins before NADPH addition and measured after 20 mins post NADPH addition; format: ADME
Cytochrome P450 2C9 [6] = biological target: T2, Cytochrome P450 2C9; test: Time dependent inhibition of CYP2C9 in human liver microsomes at 10 uM using diclofenac substrate preincubated for 5 mins before NADPH addition and measured after 20 mins post NADPH addition; format: ADME
Cytochrome P450 1A2 = biological target: T4, Cytochrome P450 1A2 (Homo sapiens, UniProt P05177); test: Time dependent inhibition of CYP1A2 in human liver microsomes at 10 uM using phenacetin substrate preincubated for 5 mins before NADPH addition and measured after 20 mins post NADPH addition; format: ADME
T4 sequence (P05177 whole entry): T3 sequence (P05177 whole entry)

Cytochrome P450 2C19 = Cytochrome P450 2C19 (Homo sapiens, UniProt P33261); test: Time dependent inhibition of CYP2C19 in human liver microsomes at 10 uM using mephenytoin substrate preincubated for 5 mins before NADPH addition and measured after 20 mins post NADPH addition; format: ADME
[7] = Growth inhibition of human MM1S cells after 72 hrs by CellTiter-Glo luminescent cell viability assay; conditions: MM1.S
MV4-11 = test: Growth inhibition of human MV4-11 cells after 72 hrs by CellTiter-Glo luminescent cell viability assay; conditions: MV4-11, 72 h

T1 sequence (P08684 whole entry): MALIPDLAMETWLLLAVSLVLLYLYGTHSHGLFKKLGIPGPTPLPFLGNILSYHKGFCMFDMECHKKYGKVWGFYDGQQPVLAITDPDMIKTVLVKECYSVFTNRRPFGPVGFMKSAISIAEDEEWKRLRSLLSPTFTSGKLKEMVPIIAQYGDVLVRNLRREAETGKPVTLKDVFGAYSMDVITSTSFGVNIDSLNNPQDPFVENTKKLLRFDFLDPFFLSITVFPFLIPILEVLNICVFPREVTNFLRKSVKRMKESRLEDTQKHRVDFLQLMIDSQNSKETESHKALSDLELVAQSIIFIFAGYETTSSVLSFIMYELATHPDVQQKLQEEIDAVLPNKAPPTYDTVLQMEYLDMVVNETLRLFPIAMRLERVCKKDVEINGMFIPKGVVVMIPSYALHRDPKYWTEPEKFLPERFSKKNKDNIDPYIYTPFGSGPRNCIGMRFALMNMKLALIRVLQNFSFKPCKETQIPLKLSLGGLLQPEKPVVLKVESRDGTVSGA
T2 sequence (P11712 whole entry): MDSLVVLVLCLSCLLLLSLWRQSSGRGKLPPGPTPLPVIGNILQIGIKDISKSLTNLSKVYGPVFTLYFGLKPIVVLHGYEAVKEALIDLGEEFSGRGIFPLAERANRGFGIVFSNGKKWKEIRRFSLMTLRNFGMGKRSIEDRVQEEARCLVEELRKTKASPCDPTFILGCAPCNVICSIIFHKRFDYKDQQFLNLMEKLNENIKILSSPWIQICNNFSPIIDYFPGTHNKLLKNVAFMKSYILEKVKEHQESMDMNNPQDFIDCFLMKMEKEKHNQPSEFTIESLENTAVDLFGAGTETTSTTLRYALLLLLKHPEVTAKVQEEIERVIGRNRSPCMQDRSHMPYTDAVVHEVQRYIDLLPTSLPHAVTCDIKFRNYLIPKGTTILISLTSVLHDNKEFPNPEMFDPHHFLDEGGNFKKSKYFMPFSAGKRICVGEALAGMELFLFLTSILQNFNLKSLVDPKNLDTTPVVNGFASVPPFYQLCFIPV
Cytochrome P450 2D6, sequence (P10635 whole entry): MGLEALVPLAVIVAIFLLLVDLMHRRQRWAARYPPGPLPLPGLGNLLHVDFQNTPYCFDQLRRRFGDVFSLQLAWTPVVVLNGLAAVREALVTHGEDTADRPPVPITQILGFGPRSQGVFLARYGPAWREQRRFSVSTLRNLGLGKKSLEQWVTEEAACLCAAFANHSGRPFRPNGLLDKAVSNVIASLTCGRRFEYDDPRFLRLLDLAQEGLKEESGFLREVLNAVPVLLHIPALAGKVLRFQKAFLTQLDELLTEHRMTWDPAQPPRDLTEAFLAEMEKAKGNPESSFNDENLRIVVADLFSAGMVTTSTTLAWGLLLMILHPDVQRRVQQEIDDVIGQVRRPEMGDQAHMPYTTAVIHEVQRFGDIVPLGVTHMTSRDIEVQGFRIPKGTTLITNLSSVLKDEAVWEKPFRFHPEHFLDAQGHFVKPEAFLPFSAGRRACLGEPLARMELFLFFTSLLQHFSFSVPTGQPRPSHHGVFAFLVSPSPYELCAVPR
CYP2D6, sequence (P10635 whole entry): as above
CYP2C19, sequence (P33261 whole entry): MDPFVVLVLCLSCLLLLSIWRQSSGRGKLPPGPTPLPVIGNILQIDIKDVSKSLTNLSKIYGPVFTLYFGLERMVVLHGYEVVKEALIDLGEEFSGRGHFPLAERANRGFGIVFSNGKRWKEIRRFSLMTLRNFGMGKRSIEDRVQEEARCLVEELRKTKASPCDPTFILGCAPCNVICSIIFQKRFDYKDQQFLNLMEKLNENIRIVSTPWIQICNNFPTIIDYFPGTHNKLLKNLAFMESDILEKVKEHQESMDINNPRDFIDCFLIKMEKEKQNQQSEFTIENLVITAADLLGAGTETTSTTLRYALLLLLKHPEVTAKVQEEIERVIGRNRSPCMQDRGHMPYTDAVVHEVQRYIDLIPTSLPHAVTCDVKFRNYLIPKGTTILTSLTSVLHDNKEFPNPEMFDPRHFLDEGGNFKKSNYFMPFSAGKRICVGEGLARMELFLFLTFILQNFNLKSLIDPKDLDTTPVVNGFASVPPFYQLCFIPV
Cytochrome P450 2C19, sequence (P33261 whole entry): as above
Cytochrome P450 3A4, sequence (P08684 whole entry): as the sequence (P08684 whole entry) above

IC50 [1]: 250 nM | IC50 (HT-29): 850 nM | microsomal CLint at 1 µM [2]: 174 µL/min/mg | inhibition at 20 min, 10 µM (CYP3A4 [3]): 41% | inhibition at 20 min, 10 µM (CYP3A4 [4]): 47% | inhibition at 20 min, 10 µM (CYP2D6): 36% | inhibition (INH) (Cytochrome P450 2C9 [5]): Not Active | inhibition at 20 min, 10 µM (CYP1A2): 37% | inhibition at 20 min, 10 µM (CYP2C19): 17% | TDI (Cytochrome P450 3A4): Not Active | TDI (Cytochrome P450 2D6): Not Active | TDI (Cytochrome P450 2C9 [6]): Not Active | TDI (Cytochrome P450 1A2): Not Active | TDI (Cytochrome P450 2C19): Not Active | IC50 [7]: 505 nM | IC50 (MV4-11): 198 nM
SMILES: CNc1cc(-c2csc(=O)[nH]2)cc(S(=O)(=O)NC2CCCC2)c1C
